Columns and labels:
[1] = Oral bioavailability in rat at 5 mg/kg; assay type: ADME, organism-based; conditions: in vivo
In short: (§1)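 Single-dose PK study. The iv dose was given in 10% hydroxypropyl-β-cyclodextrin and the oral dose in 0.5% methylcellulose/1% Tween80. Mouse and rat received 1 mg/kg iv and 5 mg/kg po. Dog received 0.5 mg/kg iv and 4 mg/kg po. CL, Vss, t1/2, AUC, Cmax, tmax and F were derived.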

[2] = target: T1, Mineralocorticoid receptor (Homo sapiens, UniProt P08235); test: Antagonist activity at mineralocorticoid receptor (unknown origin)
T1 sequence (P08235 whole entry): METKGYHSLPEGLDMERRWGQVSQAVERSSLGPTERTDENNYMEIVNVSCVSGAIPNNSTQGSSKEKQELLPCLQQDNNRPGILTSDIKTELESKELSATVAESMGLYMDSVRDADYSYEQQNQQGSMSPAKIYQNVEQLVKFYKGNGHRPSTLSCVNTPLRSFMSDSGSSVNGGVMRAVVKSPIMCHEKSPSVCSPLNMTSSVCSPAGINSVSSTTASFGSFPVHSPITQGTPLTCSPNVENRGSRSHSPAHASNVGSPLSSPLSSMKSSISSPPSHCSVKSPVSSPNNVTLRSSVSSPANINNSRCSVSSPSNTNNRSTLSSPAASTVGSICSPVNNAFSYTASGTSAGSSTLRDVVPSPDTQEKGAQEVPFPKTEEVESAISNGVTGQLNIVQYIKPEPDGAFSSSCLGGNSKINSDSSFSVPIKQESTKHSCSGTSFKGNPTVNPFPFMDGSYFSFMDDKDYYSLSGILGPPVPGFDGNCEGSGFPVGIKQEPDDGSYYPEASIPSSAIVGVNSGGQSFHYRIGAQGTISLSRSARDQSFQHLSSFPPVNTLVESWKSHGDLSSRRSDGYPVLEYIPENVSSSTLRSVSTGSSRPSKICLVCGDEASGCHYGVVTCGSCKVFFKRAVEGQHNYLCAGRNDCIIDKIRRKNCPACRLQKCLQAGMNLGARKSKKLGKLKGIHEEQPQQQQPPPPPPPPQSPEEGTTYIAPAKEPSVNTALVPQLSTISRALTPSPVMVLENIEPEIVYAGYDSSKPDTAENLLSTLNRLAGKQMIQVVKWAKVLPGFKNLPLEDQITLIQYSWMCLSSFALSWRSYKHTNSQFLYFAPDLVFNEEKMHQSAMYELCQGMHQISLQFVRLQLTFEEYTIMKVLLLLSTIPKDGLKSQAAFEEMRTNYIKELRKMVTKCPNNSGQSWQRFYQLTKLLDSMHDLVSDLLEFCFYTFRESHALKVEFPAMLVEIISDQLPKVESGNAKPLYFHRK

[3] = Metabolic stability in mouse liver microsomes assessed as compound remaining after 30 mins; assay type: ADME, Microsome; conditions: read-out: Stabilty
[4] = Drug level in mouse plasma at 10 mg/kg, po measured after 2 hrs post dose; assay type: ADME, organism-based; conditions: in vivo
In short: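 C57BL/6 mice given a single oral 10 mg/kg dose in 0.5% methylcellulose plus 1% Tween80. Sacrifice at 2 h post-dose, with collection of brain, liver, adipose and plasma. Compound concentration expressed as nmol/g, along with tissue/plasma ratio.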

[5] = target: 11-beta-hydroxysteroid dehydrogenase 1 (Homo sapiens, UniProt P28845); test: Inhibition of human 11beta-HSD1 expressed in microsomes; parameters: species or system Microsome
Chain of 11-beta-hydroxysteroid dehydrogenase 1 (P28845 whole entry): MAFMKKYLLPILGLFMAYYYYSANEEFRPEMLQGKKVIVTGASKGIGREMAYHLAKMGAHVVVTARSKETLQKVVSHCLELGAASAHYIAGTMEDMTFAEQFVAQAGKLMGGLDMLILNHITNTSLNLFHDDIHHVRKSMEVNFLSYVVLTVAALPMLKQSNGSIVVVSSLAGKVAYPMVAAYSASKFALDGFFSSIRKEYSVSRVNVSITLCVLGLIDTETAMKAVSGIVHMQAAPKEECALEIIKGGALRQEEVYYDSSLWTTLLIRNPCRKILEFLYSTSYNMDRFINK
In short: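 HEK293 cell lysates (microsomal fractions) overexpressing human or mouse 11β-HSD1 were incubated with cortisone, a range of inhibitor concentrations and an NADPH regenerating system in sodium phosphate buffer at 37°C for 1 h. Cortisol in the supernatant was quantified by ELISA. Percent inhibition was fitted to a sigmoidal dose-response curve to give IC50.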

[6] = In-vivo inhibition of 11beta-HSD1 activity in C57BL/6 mouse epididymal fat assessed as reduction in cortisone to-cortisol conversion at 30 mg/kg, po measured after 2 hrs by ELISA; assay type: functional; conditions: C57BL/6, Epididymal fat pad
In short: (§2)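 Male C57BL/6 mice dosed orally once at 3, 10 or 30 mg/kg in sterile water containing 0.5% methylcellulose and 1% Tween80, then sacrificed at 2 or 6 h. Liver and epididymal fat pads incubated ex vivo in culture medium containing cortisone. Cortisol formed was measured by ELISA and reported as % inhibition versus vehicle.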

[7] = Volume of distribution at steady state in dog at 0.5 mg/kg, iv; assay type: ADME, organism-based, Canis lupus familiaris; conditions: in vivo, read-out: Vdss; in short: as §1
[8] = In-vivo inhibition of 11beta-HSD1 activity in C57BL/6 mouse epididymal fat assessed as reduction in cortisone to-cortisol conversion at 10 mg/kg, po measured after 6 hrs by ELISA; assay type: functional; conditions: C57BL/6, Epididymal fat pad; in short: as §2
[9] = Half life in dog at 0.5 mg/kg, iv; assay type: ADME, organism-based, Canis lupus familiaris; conditions: in vivo
Cytochrome P450 2C9 = Cytochrome P450 2C9 (Homo sapiens, UniProt P11712); test: Inhibition of CYP2C9 in pooled human liver microsomes using diclofenac as substrate in presence of NADPH incubated for 10 mins by LC-MS/MS analysis
Chain of Cytochrome P450 2C9 (P11712 whole entry): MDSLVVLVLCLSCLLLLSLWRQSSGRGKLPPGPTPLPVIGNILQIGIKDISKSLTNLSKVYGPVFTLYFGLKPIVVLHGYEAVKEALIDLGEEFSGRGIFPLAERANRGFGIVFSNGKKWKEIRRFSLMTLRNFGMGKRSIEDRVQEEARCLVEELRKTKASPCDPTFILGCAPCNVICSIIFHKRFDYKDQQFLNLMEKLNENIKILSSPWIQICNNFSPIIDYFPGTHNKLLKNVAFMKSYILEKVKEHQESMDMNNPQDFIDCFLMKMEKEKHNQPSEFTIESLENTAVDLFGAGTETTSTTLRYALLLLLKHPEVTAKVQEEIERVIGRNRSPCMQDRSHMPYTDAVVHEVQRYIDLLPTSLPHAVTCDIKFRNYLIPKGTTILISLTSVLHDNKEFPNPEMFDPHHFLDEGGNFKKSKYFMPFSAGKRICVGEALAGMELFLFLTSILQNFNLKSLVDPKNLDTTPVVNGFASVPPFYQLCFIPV

[10] = Ratio of drug level in liver to plasma of mouse at 10 mg/kg, po measured after 2 hrs post dose; assay type: ADME, organism-based
In short: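 C57BL/6 mice received a single oral dose of 10 mg/kg in 0.5% methylcellulose/1% Tween80. Animals were sacrificed 2 h post-dose. Compound was measured in brain, liver, adipose and plasma (nmol/g), and tissue/plasma ratios were calculated.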

[11] = In-vivo inhibition of 11beta-HSD1 activity in C57BL/6 mouse epididymal fat assessed as reduction in cortisone to-cortisol conversion at 10 mg/kg, po measured after 2 hrs by ELISA; assay type: functional; conditions: C57BL/6, Epididymal fat pad; in short: as §2
Mus musculus = test: Improvement in lipid profile in C57BL/6-Lep^ob (ob/ob) mouse assessed as triglyceride level at 20 mg/kg, po dosed once daily for 25 days (reference value: 90.9 +/- 5.5 mg/dl); assay type: functional; conditions: time 25 day
[12] = target: T2, 11-beta-hydroxysteroid dehydrogenase type 2 (Homo sapiens) (UniProt P80365); test: Inhibition of human 11beta-HSD2 expressed in microsomes at 1 uM relative to control; conditions: Microsome
T2 sequence (whole entry): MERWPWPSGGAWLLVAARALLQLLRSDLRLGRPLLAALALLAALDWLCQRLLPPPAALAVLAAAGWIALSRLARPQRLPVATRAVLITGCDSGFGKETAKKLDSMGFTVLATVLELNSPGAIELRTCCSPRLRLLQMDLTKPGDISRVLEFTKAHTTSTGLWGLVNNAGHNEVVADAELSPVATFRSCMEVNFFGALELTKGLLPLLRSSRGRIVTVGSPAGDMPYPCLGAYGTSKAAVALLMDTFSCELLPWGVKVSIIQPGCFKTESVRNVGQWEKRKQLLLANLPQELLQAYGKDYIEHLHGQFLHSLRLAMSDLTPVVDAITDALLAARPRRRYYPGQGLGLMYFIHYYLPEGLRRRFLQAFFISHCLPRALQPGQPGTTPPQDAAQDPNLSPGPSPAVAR

C[C@@H]1CN(c2ccc(S(C)(=O)=O)cc2F)CCN1c1nccc(C(=O)NC2C3CC4CC2CC(O)(C4)C3)n1 (some centres undefined)
bioavailability [1]: 60%
EC50 [2]: > 5 µM
remaining at 0.5 h [3]: 98%
Cp [4]: 10.6 nmol/g
IC50 [5]: 0.0029 µM
inhibition in vivo at 30 mg/kg [6]: 92%
Vd [7]: 2.4 L/kg
inhibition in vivo at 10 mg/kg [8]: 93%
half-life [9]: 4.7 h
IC50 (Cytochrome P450 2C9): > 10 µM
Kp at 2 h [10]: 2.94
inhibition in vivo at 10 mg/kg [11]: 88%
Activity (Mus musculus): 83.4 mg/dL
inhibition [12]: 6%

From ChEMBL document CHEMBL4680093 (J Med Chem, 2016)
